1 compound from article PMC6605687 (The Journal of General Physiology, 2019) can be followed below.

Usually EC50 stands for the concentration giving half of the maximal effect.

Holding throughout (assay type): cell-based
The target in experiment [1] is T1, rP2X2 Thr184Ser (Rattus norvegicus, UniProt P49653, T184S).
T1 sequence (P49653 1-472 T184S): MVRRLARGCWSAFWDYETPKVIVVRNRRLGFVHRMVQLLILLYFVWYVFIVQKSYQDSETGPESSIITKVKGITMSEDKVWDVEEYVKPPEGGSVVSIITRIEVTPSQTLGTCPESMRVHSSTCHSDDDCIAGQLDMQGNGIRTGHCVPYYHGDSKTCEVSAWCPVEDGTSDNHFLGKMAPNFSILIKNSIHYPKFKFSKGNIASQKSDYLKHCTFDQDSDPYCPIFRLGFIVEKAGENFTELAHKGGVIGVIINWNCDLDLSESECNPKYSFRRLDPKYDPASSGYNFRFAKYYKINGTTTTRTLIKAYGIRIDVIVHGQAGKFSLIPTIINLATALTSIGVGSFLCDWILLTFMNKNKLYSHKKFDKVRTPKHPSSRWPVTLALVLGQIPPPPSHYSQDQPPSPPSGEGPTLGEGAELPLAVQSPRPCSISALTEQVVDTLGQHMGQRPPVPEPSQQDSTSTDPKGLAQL
The experiment can be described thus: Two-electrode voltage clamp, oocytes expressing rP2X2 Thr184Ser. The procedure, abridged: (§1)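 Mutations were made by site-directed mutagenesis. Xenopus oocytes were injected with rP2X2 mRNA and incubated in L-15 at 18°C. Two-electrode voltage clamp was done 1–2 days later at −40 mV under ND96 perfusion (pH 7.4). ATP concentration-response currents were normalised and fitted to a one-component Hill equation for EC50 and Hill coefficient. Results are mean ± SEM, tested by one-way ANOVA with Dunnett's test against WT.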

In experiment [2] the target is T2, rP2X2 Thr184Val (Rattus norvegicus, UniProt P49653, T184V).
T2 sequence (P49653 1-472 T184V): T1 sequence (P49653 1-472 T184S) with S184V
The experiment can be described thus: Two-electrode voltage clamp, oocytes expressing rP2X2 Thr184Val. The method in brief:
as §1

Experiment [3] deals with T3, rP2X2 Arg290Gln (Rattus norvegicus, UniProt P49653, R290Q).
T3 sequence (P49653 1-472 R290Q): T1 sequence (P49653 1-472 T184S) with S184T, R290Q
The experiment can be described thus: Two-electrode voltage clamp, oocytes expressing rP2X2 Arg290Gln. The procedure, abridged:
as §1

The target of experiment [4] is T4, rP2X2 Lys71Gln (Rattus norvegicus, UniProt P49653, K71Q).
T4 sequence (P49653 1-472 K71Q): T1 sequence (P49653 1-472 T184S) with K71Q, S184T
The experiment can be described thus: Two-electrode voltage clamp, oocytes expressing rP2X2 Lys71Gln. The procedure, abridged: as §1

Experiment [5] concerns the target T5, rP2X2 Lys71Arg (Rattus norvegicus, UniProt P49653, K71R).
T5 sequence (P49653 1-472 K71R): T1 sequence (P49653 1-472 T184S) with K71R, S184T
The experiment can be described thus: Two-electrode voltage clamp, oocytes expressing rP2X2 Lys71Arg. The method in brief:
as §1
A general note: Two-electrode voltage clamp holds a large cell at a set potential and records current.

Structures are written as SMILES. Changes are numbered by the printed parent chain.

Turning to `Nc1ncnc2c1ncn2[C@@H]1O[C@H](COP(=O)(O)OP(=O)(O)OP(=O)(O)O)[C@@H](O)[C@H]1O` [ATP, Adenosine 5′-triphosphate], the EC50 in experiment [1] turned out to be 0.026 ± 0.003 mM; in experiment [2] it was 3.2 mM; in experiment [3] it was 4.9 mM; in experiment [4] it was 6.3 mM; in experiment [5] it was 0.37 ± 0.04 mM. Moreover, in experiment [1] (Thr184Ser compared with WT), the “Sensitivity to agonist (in words)” value is “WT-like sensitivity”. In addition, the “Fold increase in EC50 (reduction in sensitivity), Thr184Val versus WT” value in experiment [2] (Thr184Val compared with WT) amounted to 100 fold.
